Source: PubChem (several laboratories)
FGF22 binding = binders of recombinant human FGF22 by thermal shift; Q9HCT0; SYPRO orange fluorescence; percent of sucrose octasulfate shift, DMSO zero; activity (Tm shift, normalised), % at 9.99 µM; 340,000 compounds, 1.5% hits; AID 651658;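 active = mean Tm shift, scaled 0 neutral to 100 positive control, at about 1.3% or above, every replicate too, limit read from the data; inconclusive = no clear call, values can overlap the other calls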
Efflux pump inh = inhibitors of Candida antifungal efflux pumps expressed in yeast | S. cerevisiae Candida pump triplex, Nile Red efflux | inhibition, % at 10 µM | 330,000 compounds, 0.44% hits;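 active = plate passing quality check with inhibition over a set limit, or well fluorescence over plate mean plus 4 SD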;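 also: Nile Red retained in pooled yeast measured as flow cytometry median fluorescence; 0% = buffer negative control and 100% = Enniatin B positive control; higher means more Nile Red kept so more efflux inhibition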
ARFGAP1 inhibitor = rat ARFGAP1 inhibition; Arfgap1-stimulated ARF1 GTP hydrolysis, GDP FP detection; inhibition, % at 16.5 µM; 360,000 compounds, 0.26% hits; AID 651572;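 active = inhibition above a per-plate limit, mean inhibition of low control wells plus 3 SD, cut at about 25% in these data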;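 also: 0% = DMSO wells with enzyme and 100% = wells lacking Arfgap1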
Target sequence (Q62848 1-136 limits assumed): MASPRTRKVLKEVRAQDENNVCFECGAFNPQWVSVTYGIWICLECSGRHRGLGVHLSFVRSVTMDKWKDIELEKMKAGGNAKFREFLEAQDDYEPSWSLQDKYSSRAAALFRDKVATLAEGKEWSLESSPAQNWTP
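Repeats: one replicate per compound; assay system: rat Arfgap1 catalytic domain, aa 1-136; times: enzyme reaction 120 min at 25 °C after 20 min preincubation; detection: FP of antibody-bound GDP Alexa 633 tracer, ex 620/em 688 nm; benchmarks: high control wells lacking Arfgap1, low control full reaction with DMSO; reagent: human ARF1(Δ1-17)-GTP substrate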
Rtt109 HAT inh = C. albicans Rtt109 histone acetyltransferase inhibition; Q5AAJ8; purified Rtt109/Vps75, ThioGlo CoA-SH fluorescence, 4 h; inhibition, % at 34.9 µM; 330,000 compounds, 0.16% hits; AID 540336;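 active = inhibition of at least 50% in every replicate; inconclusive = best replicate reaches 50% inhibition but some replicates fall short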
Target sequence (Q5AAJ8 whole entry, looked up): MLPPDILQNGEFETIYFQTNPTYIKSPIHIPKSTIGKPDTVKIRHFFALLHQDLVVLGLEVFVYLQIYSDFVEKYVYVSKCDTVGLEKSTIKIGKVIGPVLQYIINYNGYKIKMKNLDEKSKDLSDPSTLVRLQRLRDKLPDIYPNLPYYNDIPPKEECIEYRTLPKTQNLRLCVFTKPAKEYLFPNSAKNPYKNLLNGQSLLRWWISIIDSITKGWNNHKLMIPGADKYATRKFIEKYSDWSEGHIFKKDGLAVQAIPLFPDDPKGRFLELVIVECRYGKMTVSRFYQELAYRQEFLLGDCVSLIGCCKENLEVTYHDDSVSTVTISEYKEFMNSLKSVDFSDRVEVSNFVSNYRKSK
ASAP1 inh = ASAP1 ArfGAP inhibition | Q9ULH1 | ASAP1-stimulated ARF1 GTP hydrolysis, GDP FP detection | inhibition, % at 16.5 µM | 360,000 compounds, 0.19% hits | AID 624377; in the data active = inhibition above about 25%;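 also: 0% = vehicle with enzyme and substrate and 100% = no enzyme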
* marks the source's active call; other numbers are inactive results; u = inconclusive; x = not tested or not shown. Compounds with a hit are over-represented: about 1.9% of the library has one in this group of screens.

SMILES	FGF22 binding	Efflux pump inh	ARFGAP1 inhibitor	Rtt109 HAT inh	ASAP1 inh
C/C(=N\NC(=O)c1cccs1)c1c(O)cc(C)oc1=O	0.0	1.2	9.2	4.3	-4.3
CC(OC(=O)C1=COCCO1)C(=O)Nc1cc(S(=O)(=O)N2CCCCC2)ccc1Cl (configuration not stated)	43.1*	-0.3	17.1	-2.7	13.1
O=C(Cn1nnc(-c2ccccc2)n1)N1CCN(c2ccc(F)cc2)CC1	42.9*	0.1	-6.2	-2.0	0.1
C=CCNC(=O)/C(C#N)=C/c1ccc(C)o1	-0.1	0.0	6.6	-3.1	1.6
CC1CCCC(C)N1/N=C/c1ccc(Cl)cc1 (configuration not stated)	x	-0.1	-3.2	8.2	1.5
O=C(c1ccc(Cn2c(=O)[nH]c3ccsc3c2=O)cc1)N1CCN(c2ccccc2)CC1	-0.1	0.0	4.7	9.5	19.3
O=C(c1ccccc1)c1ccc[nH]1	43.0*	x	0.8	-2.5	-0.3
COC(=O)C1Cc2ccccc2CN1S(=O)(=O)c1ccc(C)cc1 (configuration not stated)	-0.3	0.1	-2.4	-4.5	12.1
CCc1ccc(NC(=O)CSc2nc3ccccc3c(=O)n2CCCC(=O)NCCCN2CCOCC2)cc1	43.1*	0.1	-1.5	12.3	6.8
O=C(CC(CC(=O)c1ccccc1)c1ccccn1)c1ccccc1	44.1*	x	10.4	-5.9	4.2
Cc1nc2ccc(C(=O)OCc3nnc(-c4ccccc4)o3)cc2nc1C	0.0	x	-2.4	1.7	-3.9
COc1cccc(OCCSc2nc3ccccc3c(=O)[nH]2)c1	43.4*	0.1	-5.9	0.1	-4.4
CC(C)c1ccc(OCC(=O)NCc2n[nH]c(=O)c3ccccc23)cc1	0.2	-0.1	-5.2	1.4	10.1
CCN(CC)Cc1oc(CO)cc(=O)c1O	43.1*	0.0	4.2	-5.2	-14.3
Cc1sc2c3ccsc3ccc2[n+]1C	0.3	-0.1	8.4	114.7*	9.6
O=C1C(=O)N(CC(=O)N2CCCC2)c2ccccc21	43.0*	0.1	3.8	-6.6	-9.0
COC(=O)/C(=C\c1ccc(O)cc1)c1nc2ccccc2[nH]1	43.5*	0.2	14.1	x	8.1
Cc1csc2ncc(C(=O)Nc3ccc(C(F)(F)F)cc3)c(=O)n12	-0.2	0.0	-5.4	0.4	4.1
COc1ccccc1OCC(=O)Nc1ccccc1C(=O)N1CCCC1	0.1	0.0	-6.0	-2.3	-8.9
CO[C@@H]1CN(C)C(=O)c2ccc(NC(=O)C3CC3)cc2OC[C@@H](C)N(C(=O)CN2CCOCC2)C[C@H]1C	0.4	x	x	x	x
CCN1C(=O)[C@H]2[C@@H](c3ccc(OC)cc3)N[C@]3(CCCN(Cc4ccco4)C3=O)[C@H]2C1=O	-0.2	x	-5.5	x	5.8
Cc1cc2oc(C(=O)Nc3ccc(S(N)(=O)=O)cc3)c(C)c2cc1Cl	42.9*	-0.2	11.9	-12.2	2.2
O=C(Nc1ccc(C(F)(F)F)cc1)c1csc(-c2ccncc2)n1	43.1*	0.0	-4.9	2.3	1.6
Oc1ccc(CN2CCN(Cc3ccccc3)CC2)c2cccnc12	x	0.1	0.4	8.3	-2.7
CCOC(=O)CN1CC23C=CC(O2)C(C(=O)Nc2cc(OC)ccc2OC)C3C1=O (configuration not stated)	0.1	0.9*	-13.8	-6.4	-8.6
SMILES	FGF22 binding	Efflux pump inh	ARFGAP1 inhibitor	Rtt109 HAT inh	ASAP1 inh
O=c1c2[nH]cnc2n(-c2ccc(F)cc2)c(=O)n1Cc1ccccc1	0.1	0.1	-1.0	6.9	7.5
Cc1noc2ncnc(Oc3ccccc3)c12	x	0.0	8.7	-0.6	-5.4
CC1(C)CC(=O)C2=C(C1)NC1=C(C(=O)c3ccccc31)C2c1cccnc1 (configuration not stated)	43.9*	0.0	0.8	-0.8	5.8
C[C@H](NC(=O)c1ccc(Cl)cc1)C(=O)NCCc1ccc(S(N)(=O)=O)cc1	43.7*	-0.1	10.5	11.2	2.9
CC(=O)Cc1nsc(Nc2ccc(Cl)cc2)n1	43.2*	-0.1	2.7	4.4	12.8
Cc1nn(C)c(Cl)c1CN1CCC(CO)(CCOc2ccccc2)CC1	43.9*	0.0	3.1	-3.7	-2.0
Cc1nnc(SCC2=C(C(=O)O)N3C(=O)C(NC(=O)Cn4ncc(Cl)c4C)C3SC2)s1 (configuration not stated)	43.0*	-0.1	12.3	-8.6	-4.7
COCC#Cc1ccc2c(c1)O[C@@H](CN(C)S(=O)(=O)c1ccc(OC)cc1)[C@@H](C)CN([C@@H](C)CO)S2(=O)=O	0.0	x	x	x	x
O=C(N/N=C/c1cccs1)c1cc(-c2cccc3ccccc23)n[nH]1	43.7*	-0.1	-1.3	-2.8	-5.0
CC(=O)Nc1ccc(OCc2cccc([N+](=O)[O-])c2)cc1	-0.1	0.0	12.5	58.0*	-8.4
CCOC(=O)c1c(NC(=O)/C=C/C(=O)O)sc(C)c1-c1ccc(C(C)(C)C)cc1	1.7*	0.1	-27.9	6.2	-11.6
CC1CCCCC12NC(=O)N(CC(=O)Nc1nccs1)C2=O (configuration not stated)	43.1*	0.1	3.0	-4.1	-3.7
O=C1COc2ccc(C(=O)COC(=O)CNC(=O)c3ccco3)cc2N1	43.1*	-0.2	-6.0	x	4.2
Cc1cccc(-c2nc3ccccc3c(=O)[nH]2)c1	-0.1	0.0	-4.2	-3.1	-0.5
COc1cc(CCCN2C(N)=NC[C@H]2Cc2ccc(O)cc2)cc(OC)c1OC	-0.1	0.0	5.3	-5.8	11.0
Cc1ccc(C(=O)OCC(=O)NC(C)C)cc1S(=O)(=O)N1CCOCC1	0.2	-0.1	-1.3	12.4	7.9
COc1ccc(Nc2nc(CN3CCOCC3)nc3sc4c(c23)CCC(C)C4)cc1OC (configuration not stated)	x	0.2	x	x	x
CCn1c(Cc2cccs2)nnc1SCC(=O)NC(C)(C)C	43.0*	0.1	14.7	-0.7	1.4
Cc1cc(-c2ccccc2)nc(SC(C(=O)O)c2ccccc2)n1 (configuration not stated)	43.3*	0.3	7.3	-7.4	3.6
C=C(NC(=O)C(=C)NC(=O)c1csc(C2=NC3c4csc(n4)C4NC(=O)c5csc(n5)C([C@@](C)(O)C(C)O)NC(=O)C5CSC(=N5)/C(=C\C)NC(=O)C(C(C)O)NC(=O)c5csc(n5)[C@]3(CC2)NC(=O)C(C)NC(=O)C(=C)NC(=O)C(C)NC(=O)C(C(C)CC)NC2C=Cc3c(C(C)O)cc(nc3C2O)C(=O)OC4C)n1)C(N)=O (some centres not stated)	x	1.1*	x	x	x
CC(C)n1c(NCc2ccc(N(C)C)cc2)nc2ccccc21	x	0.0	3.6	-2.6	-17.4
COc1ccc(S(=O)(=O)Nc2ccc3c(c2)CC(=O)N([C@H](C)CO)C[C@@H](C)[C@H](CN(C)S(=O)(=O)c2cccs2)O3)cc1	-0.5	x	x	x	x
